In brackets after ≈: the same amount, converted by molar mass. Activity calls are given as the source filed them. No cut-off for these calls is given here.
Key:
[1] = system: Mycobacterium tuberculosis; experiment: Antimycobacterial activity against 5-(((3S,4R)-3-Fluoro-1-(2-(7-methoxy-2-oxo-1,5-naphthyridin-1(2H)-yl)ethyl)piperidin-4-ylamino)methyl)-2-methylnicotinonitrile-resistant Mycobacterium tuberculosis harboring DNA gyraseA D89N mutant; assay type: functional
[2] = system: Mycobacterium tuberculosis; experiment: Antimycobacterial activity against moxifloxacin-resistant Mycobacterium tuberculosis harboring DNA gyraseA G88N mutant; assay type: functional
[3] = system: Mycobacterium tuberculosis; experiment: Antimycobacterial activity against 2-oxo-1-(2-(4-((3-oxo-3,4-dihydro-2H-pyrido[3,2-b][1,4]oxazin-6-yl)methylamino)piperidin-1-yl)ethyl)-1,2-dihydroquinoline-7-carbonitrile-resistant Mycobacterium tuberculosis harboring DNA gyraseA A74V mutant; assay type: functional
[4] = system: Mycobacterium tuberculosis; experiment: Antimycobacterial activity against spontaneously resistant mutant of Mycobacterium tuberculosis H37Rv at 10 to 20 times MIC up to 6 to 8 weeks; assay type: functional, organism-based
How it was run: (§1)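 Single-step selection: mid-log H37Rv culture concentrated 100-fold to ~10^10 cfu/mL and plated in dilutions on 7H11 agar with varying drug concentrations. Drug-free plates were counted after 4 weeks at 37 °C and drug plates after 6−8 weeks. Frequency is the colony count on drug plates divided by viable cfu on drug-free plates.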

[5] = Ratio of MIC for 5-(((3S,4R)-3-Fluoro-1-(2-(7-methoxy-2-oxo-1,5-naphthyridin-1(2H)-yl)ethyl)piperidin-4-ylamino)methyl)-2-methylnicotinonitrile-resistant Mycobacterium tuberculosis harboring DNA gyraseA D89N mutant to MIC for wild-type Mycobacterium tuberculosis H37Rv ATCC 27294; assay type: functional
[6] = Ratio of MIC for 2-oxo-1-(2-(4-((3-oxo-3,4-dihydro-2H-pyrido[3,2-b][1,4]oxazin-6-yl)methylamino)piperidin-1-yl)ethyl)-1,2-dihydroquinoline-7-carbonitrile-resistant Mycobacterium tuberculosis harboring DNA gyraseA A74V mutant to MIC for wild-type Mycobacterium tuberculosis H37Rv ATCC 27294; assay type: functional
[7] = system: Mycobacterium tuberculosis; experiment: Antimycobacterial activity against spontaneously resistant mutant of Mycobacterium tuberculosis H37Rv at 8 times MIC up to 6 to 8 weeks; assay type: functional, organism-based; how it was run: as §1

Structure (SMILES) | MIC [1] [µg/mL] | MIC [2] [µg/mL] | MIC [3] [µg/mL] | Activity [4] | Ratio [5] | Ratio [6] | Activity [7]
O=C1COc2ccc(CN[C@H]3CCN(CCn4c(=O)ccc5ncc(F)cc54)C[C@H]3F)nc2N1 | >2 | 0.06 (≈ 0.128 µM) | >2 | – | – | – | –
COc1c(N2C[C@@H]3CCCN[C@@H]3C2)c(F)cc2c(=O)c(C(=O)O)cn(C3CC3)c12 [MOXIFLOXACIN] | 1 (≈ 2.49 µM) | 4 (≈ 9.96 µM) | 0.06 (≈ 0.149 µM) | inactive | – | – | –
Cc1ncc(CNC2CCN(CCn3c(=O)ccc4ccc(C#N)cc43)CC2)cc1C#N | >2 | 0.06 (≈ 0.141 µM) | >2 | – | > 16 | > 16 | –
N#Cc1ccc2ccc(=O)n(CCN3CCC(NCc4ccc5c(n4)NC(=O)CO5)CC3)c2c1 | >2 | 0.03 (≈ 0.0654 µM) | 2 (≈ 4.36 µM) | – | > 16 | > 16 | inactive
O=C(O)c1cn(C2CC2)c2cc(N3CCNCC3)c(F)cc2c1=O [CIPROFLOXACIN] | 4 (≈ 12.1 µM) | 8 (≈ 24.1 µM) | 0.25 (≈ 0.754 µM) | – | 16 | – | inactive
CC1COc2c(N3CCN(C)CC3)c(F)cc3c(=O)c(C(=O)O)cn1c23 (centres undefined) [OFLOXACIN] | 4 (≈ 11.1 µM) | 16 (≈ 44.3 µM) | 1 (≈ 2.77 µM) | – | 8 | – | –
CO[C@H]1/C=C/O[C@@]2(C)Oc3c(C)c(O)c4c(O)c(c(/C=N/N5CCN(C)CC5)c(O)c4c3C2=O)NC(=O)/C(C)=C\C=C\[C@H](C)[C@H](O)[C@@H](C)[C@@H](O)[C@@H](C)[C@H](OC(C)=O)[C@@H]1C [RIFAMPIN] | 0.015 (≈ 0.0182 µM) | 0.008 (≈ 0.00972 µM) | 0.008 (≈ 0.00972 µM) | – | – | – | –
COc1cnc2ccc(=O)n(CCN3CC[C@@H](NCc4cnc(C)c(C#N)c4)[C@@H](F)C3)c2c1 | >1 | 0.03 (≈ 0.0666 µM) | 1 (≈ 2.22 µM) | inactive | > 16 | > 16 | –
NNC(=O)c1ccncc1 [ISONIAZID] | 0.03 (≈ 0.219 µM) | 0.06 (≈ 0.438 µM) | 0.06 (≈ 0.438 µM) | – | – | – | –

Reference: ChEMBL document CHEMBL3286091, “Novel N-linked aminopiperidine-based gyrase inhibitors with improved hERG and in vivo efficacy against Mycobacterium tuberculosis” (J Med Chem, 2014)
